Converted amounts (≈) assume the structure as drawn. The source made the active and inactive calls. The calls are words filed in the database; no cut-off is given here.
Columns and labels:
[1] = system: Staphylococcus aureus; assay: Antibacterial activity against Staphylococcus aureus MTCC737 measured after 6 hrs by broth microdilution assay; type: functional; details: MTCC737, 6 h
How it was run: (§1)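 Broth microdilution per CLSI; 5×10^5 cfu/mL bacteria in LB broth; compounds from DMSO stocks, final DMSO under 0.6%, with DMSO control. Plates incubated at the strain's recommended growth temperature and time; growth read as OD600.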

[2] = system: Staphylococcus epidermidis; assay: Antibacterial activity against Staphylococcus epidermidis MTCC3615 by broth microdilution assay; type: functional; how it was run: as §1
[3] = Antibacterial activity against Arthrobacter chlorophenolicus A6MTCC3706 by broth microdilution assay; type: functional; details: Pseudarthrobacter chlorophenolicus; how it was run: as §1
[4] = system: Escherichia coli; assay: Antibacterial activity against Escherichia coli MTCC1916 by broth microdilution assay; type: functional; how it was run: as §1
[5] = system: Pseudomonas aeruginosa; assay: Antibacterial activity against Pseudomonas aeruginosa MTCC1688 by broth microdilution assay; type: functional; how it was run: as §1
[6] = system: HEK293; assay: Cytotoxicity against HEK293 cells measured after 24 hrs by MTT assay; type: cell-based; details: Homo sapiens, HEK293, 24 h
How it was run: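 HEK 293 cells, 4000/well, seeded overnight in DMEM + 10% FBS at 37°C in CO2; compound dose series for 24 h (final DMSO <0.5%, DMSO-only control). MTT at 1 mg/mL final for 3 h, formazan dissolved in DMSO, absorbance 595 nm; IC50 from triplicate OD data.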

[7] = Selectivity index, ratio of IC50 for HEK293 cells to MIC for Staphylococcus aureus MTCC737; type: toxicity; details: human, read-out: Selectivity Index
[8] = Binding affinity to pCDNA 3.1 (unknown origin) assessed as DNA unwinding effect at 1:1 to 5:1 compound to DNA ratio measured after 16 hrs by EtBr staining agarose gel shift assay
How it was run: (§2)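 pCDNA3.1 plasmid (amplified in E. coli DH5α), 40 µM, in 50 mM NaP pH 7, 10 mM NaCl, mixed with compound at set compound:DNA base-pair ratios; 16 h at 37°C. Run on 1% agarose at 50 V ~3 h, stained with EtBr 1 µg/mL for 5 min, imaged.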

[9] = system: Calf thymus DNA; assay: Binding affinity to calf thymus DNA assessed as change in B-DNA structure at 265 nm by circular dichroism method; type: nucleic-acid assay; details: Bos taurus
[10] = system: Calf thymus DNA; assay: Binding affinity to calf thymus DNA assessed as appearance of induced CD at […] by circular dichroism method; type: nucleic-acid assay; details: Bos taurus
[11] = system: DNA; assay: Inhibition of ethidium bromide binding to Staphylococcus aureus DNA by fluorescence assay; type: nucleic-acid assay
How it was run: (§3)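 Fluorescence intercalator displacement: S. aureus genomic DNA 10 µM plus EtBr 5 µM in 10 mM NaP pH 7, 10 mM NaCl, 1% DMSO, at 25 and 37 °C; titrated with 2.5–100 µM compound. Excitation 480 nm, emission 520–700 nm, inner-filter corrected, triplicates; Stern–Volmer analysis, F0/F = 1 + Ksv[Q].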

[12] = system: DNA; assay: Inhibition of ethidium bromide binding to Staphylococcus aureus DNA assessed as Stern-Volmer quenching constant by fluorescence assay; type: nucleic-acid assay; how it was run: as §3
[13] = system: Calf thymus DNA; assay: Binding affinity to calf thymus DNA by isothermal titration calorimetric analysis; type: nucleic-acid assay; details: Bos taurus
[14] = Binding affinity to pCDNA 3.1 (unknown origin) assessed as DNA unwinding effect at 5:1 compound to DNA ratio measured after 16 hrs by EtBr staining agarose gel shift assay; how it was run: as §2

| MIC [1] [µg/mL] | MIC [2] [µg/mL] | MIC [3] [µg/mL] | MIC [4] [µg/mL] | MIC [5] [µg/mL] | Activity [8] | Activity [9] | Activity [10] | inhibition [11] | KSV [12] [×10⁴ /M] | Ka [13] [×10⁴ /M] | Activity [14] | Compound | IC50 [6] [µg/mL] | selectivity ratio [7] |
| --- | --- | --- | --- | --- | --- | --- | --- | --- | --- | --- | --- | --- | --- | --- |
| 0.89 (≈ 1.98 µM) | 0.89 (≈ 1.98 µM) | 1.57 (≈ 3.5 µM) | 34.3 (≈ 76.5 µM) | > 200 | Active | Dose-dependent effect | Dose-dependent effect | Dose-dependent effect | 1.7 | 3.06 |  | CN(C)CCCNc1nc2cc([N+](=O)[O-])ccc2nc1NCc1cccc(C(F)(F)F)c1 | 7.99 (≈ 17.8 µM) | 9 |
| 3.11 (≈ 7.5 µM) | 6.22 (≈ 15 µM) | 2.49 (≈ 6 µM) | > 207 | > 207 |  |  |  |  |  |  |  | CN(C)CCCNc1nc2cc([N+](=O)[O-])ccc2nc1NCc1ccc(Cl)cc1 | 10.7 (≈ 25.9 µM) |  |
| 4.93 (≈ 12.5 µM) | 7.89 (≈ 20 µM) | 6.9 (≈ 17.5 µM) | 75.6 (≈ 192 µM) | > 200 |  |  |  |  |  |  |  | Cc1ccccc1CNc1nc2ccc([N+](=O)[O-])cc2nc1NCCCN(C)C | 27.6 (≈ 70 µM) |  |
| 11.4 (≈ 30 µM) | 13.3 (≈ 35 µM) | 7.6 (≈ 20 µM) | 114 (≈ 300 µM) | 57 (≈ 150 µM) |  |  |  |  |  |  |  | CN(C)CCCNc1nc2cc([N+](=O)[O-])ccc2nc1NCc1ccccc1 | 2.74 (≈ 7.2 µM) |  |
| 7.97 (≈ 20 µM) | 5.98 (≈ 15 µM) | 3.98 (≈ 9.99 µM) | 86.3 (≈ 217 µM) | > 200 |  |  |  |  |  |  | Active | CN(C)CCCNc1nc2cc([N+](=O)[O-])ccc2nc1NCc1ccc(F)cc1 | 4.28 (≈ 10.7 µM) |  |
| 1.69 (≈ 3.5 µM) | 0.96 (≈ 1.99 µM) | 1.69 (≈ 3.5 µM) | 7.24 (≈ 15 µM) | > 240 |  |  |  |  |  |  |  | CN(C)CCCNc1nc2cc([N+](=O)[O-])ccc2nc1NCc1ccc(Cl)c(C(F)(F)F)c1 | 3.26 (≈ 6.75 µM) |  |
| 3.36 (≈ 7.49 µM) | 2.24 (≈ 4.99 µM) | 2.91 (≈ 6.49 µM) | 68.3 (≈ 152 µM) | > 224 |  |  |  |  |  |  |  | CN(C)CCCNc1nc2cc([N+](=O)[O-])ccc2nc1NCc1ccccc1C(F)(F)F | 24.7 (≈ 55 µM) |  |
| 3.03 (≈ 7.01 µM) | 4.32 (≈ 9.99 µM) | 4.32 (≈ 9.99 µM) | 4.32 (≈ 9.99 µM) | 10.8 (≈ 25 µM) |  |  |  |  |  |  |  | O=[N+]([O-])c1ccc2nc(NCc3ccc(C(F)(F)F)cc3)c(N3CCNCC3)nc2c1 | 9.61 (≈ 22.2 µM) |  |
| 3.45 (≈ 7.51 µM) | 4.59 (≈ 9.99 µM) | 2.76 (≈ 6.01 µM) | > 230 | > 230 |  |  |  |  |  |  |  | CN(C)CCCNc1nc2cc([N+](=O)[O-])ccc2nc1NCc1ccccc1Br | 51.9 (≈ 113 µM) | 15 |
| 4.59 (≈ 9.99 µM) | 2.29 (≈ 4.99 µM) | 2.29 (≈ 4.99 µM) | 4.59 (≈ 9.99 µM) | 13.8 (≈ 30 µM) |  |  |  |  |  |  |  | CN(C)CCCNc1nc2cc([N+](=O)[O-])ccc2nc1NCc1cccc(Br)c1 | 3.66 (≈ 7.97 µM) |  |
| 0.04 (≈ 0.0363 µM) | 0.02 (≈ 0.0182 µM) | 0.07 (≈ 0.0636 µM) | 21 (≈ 19.1 µM) | > 200 |  |  |  |  |  |  |  | CS[C@@H]1SC[C@H]2C(=O)N(C)[C@@H](C(C)C)C(=O)OC[C@@H](NC(=O)c3cnc4ccccc4n3)C(=O)N[C@@H](C)C(=O)N(C)[C@@H]1C(=O)N(C)[C@@H](C(C)C)C(=O)OC[C@@H](NC(=O)c1cnc3ccccc3n1)C(=O)N[C@@H](C)C(=O)N2C | 0.014 (≈ 0.0127 µM) |  |

From ChEMBL document CHEMBL4373710, “DNA Structural Alteration Leading to Antibacterial Properties of 6-Nitroquinoxaline Derivatives” (J Med Chem, 2019)
